Reference: ChEMBL document CHEMBL5625176, “Immunosuppressive effects of new thiophene-based KV1.3 inhibitors” (Eur J Med Chem, 2023)
pIC50: −log10 of the molar value. Converted amounts (≈) assume the structure as drawn. The source made the active and inactive calls. The rule behind the calls is not given here.

Tests used:
[1] = target: T1, Potassium voltage-gated channel subfamily A member 3 (Homo sapiens, UniProt P22001); test: Inhibition of human Kv1.3 expressed in Xenopus laevis Oocyte cells at 10 uM by manual patch clamp method relative to control; assay type: cell-based
T1 sequence (P22001 whole entry): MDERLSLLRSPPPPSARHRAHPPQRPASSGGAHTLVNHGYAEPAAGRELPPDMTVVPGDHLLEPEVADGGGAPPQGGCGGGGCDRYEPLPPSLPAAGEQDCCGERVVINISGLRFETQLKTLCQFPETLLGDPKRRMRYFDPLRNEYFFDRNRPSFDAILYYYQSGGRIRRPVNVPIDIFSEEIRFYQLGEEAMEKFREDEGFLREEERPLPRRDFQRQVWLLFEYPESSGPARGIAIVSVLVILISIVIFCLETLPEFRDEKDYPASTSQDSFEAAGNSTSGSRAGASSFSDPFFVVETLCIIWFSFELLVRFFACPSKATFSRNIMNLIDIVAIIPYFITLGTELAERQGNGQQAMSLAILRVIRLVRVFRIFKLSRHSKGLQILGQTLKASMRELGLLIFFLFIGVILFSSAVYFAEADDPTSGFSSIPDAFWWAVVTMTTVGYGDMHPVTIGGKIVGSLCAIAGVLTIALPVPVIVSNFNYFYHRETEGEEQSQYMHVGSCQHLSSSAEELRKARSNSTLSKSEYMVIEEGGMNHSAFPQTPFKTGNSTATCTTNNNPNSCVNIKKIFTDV
Procedure, shortened: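 Human Kv1.3 cRNA injected into defolliculated Xenopus oocytes. Two-electrode voltage clamp 1–4 days later at 18–22 °C in ND96 (pH 7.5). Currents evoked by 1 s depolarizations, with inhibition read at the 0 mV step. Compounds from DMSO stock at ≤0.5% DMSO, either single 10 μM or rising concentrations fitted with the Hill equation for IC50.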

[2] = target: T1, Potassium voltage-gated channel subfamily A member 3; test: Inhibition of Kv1.3 (unknown origin) expressed in CHO cells incubated for 10 mins by 86Rb+ efflux assay; assay type: cell-based
[3] = target: T1, Potassium voltage-gated channel subfamily A member 3; test: Inhibition of Kv1.3 in human T-lymphocyte by electrophysiology recordings; assay type: cell-based
Procedure, shortened: (§1)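 Whole-cell recording on PBMC stimulated 5 days with PHA-L (240 ng/mL); about 90% of cells CD3⁺. Large cells chosen; cells with currents ≤500–600 pA discarded. Bath in mM: 130 NaCl, 5 KCl, 2 CaCl₂, 2 MgCl₂, 10 HEPES, 5 glucose, pH 7.4; pipette KF-based with 11 EGTA, pH 7.2. Leak-subtracted two-step outward K⁺ current. Single concentration 5 μM, or 0.05 nM–50 μM for curves; peak normalized to control.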

[4] = system: T-cell; test: Inhibition of anti-CD3 stimulated human T cell proliferation incubated for 15 to 30 mins in presence of IL-2 by 3H-thymidine uptake assay; assay type: functional, cell-based
[5] = target: T1, Potassium voltage-gated channel subfamily A member 3; test: Inhibition of Kv1.3 (unknown origin) expressed in human PBMC derived PHA-activated T-lymphocyte cells assessed as reduction in total outward potassium current at 5 uM by patch clamp electrophysiology method; assay type: cell-based; procedure, shortened: as §1
[6] = target: T1, Potassium voltage-gated channel subfamily A member 3; test: Inhibition of Kv1.3 (unknown origin) expressed in Xenopus laevis Oocyte cell membrane by Electrophysiology recording; assay type: cell membranes
[7] = Aqueous solubility of compound; assay type: physicochemical; conditions: buffer
Procedure, shortened: (§2)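 Supernatant diluted 1:2 or 1:10 in 0.1% TFA/MeCN 1:1 and quantified by reversed-phase UPLC at 290 nm against a 7-point calibration (1–100 μM). Mean of two independent experiments, in μM.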

[8] = target: T1, Potassium voltage-gated channel subfamily A member 3; test: Inhibition of human Kv1.3 expressed in mouse LTK- cells by manual patch clamp electrophysiological recording; assay type: cell-based
Procedure, shortened: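 Mouse Ltk⁻ fibroblasts in DMEM/10% horse serum transiently transfected with hKv1.3 plasmid plus eGFP marker, and recorded 24 h later. Whole-cell patch clamp at 20–23 °C. Compounds diluted from DMSO stocks with final DMSO ≤0.1%, with 0.1% DMSO as vehicle control. Normalized current plotted against concentration and fitted with the Hill equation for IC50; mean ± SEM, n = cells.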

[9] = target: hERG (KCNH2) (Homo sapiens, UniProt Q12809); test: Inhibition of hERG overexpressed in HEK293 cells at 5 uM relative to control; assay type: toxicity, cell-based; conditions: HEK293 cells overexpressing hERG
Chain of hERG (KCNH2) (Q12809 whole entry): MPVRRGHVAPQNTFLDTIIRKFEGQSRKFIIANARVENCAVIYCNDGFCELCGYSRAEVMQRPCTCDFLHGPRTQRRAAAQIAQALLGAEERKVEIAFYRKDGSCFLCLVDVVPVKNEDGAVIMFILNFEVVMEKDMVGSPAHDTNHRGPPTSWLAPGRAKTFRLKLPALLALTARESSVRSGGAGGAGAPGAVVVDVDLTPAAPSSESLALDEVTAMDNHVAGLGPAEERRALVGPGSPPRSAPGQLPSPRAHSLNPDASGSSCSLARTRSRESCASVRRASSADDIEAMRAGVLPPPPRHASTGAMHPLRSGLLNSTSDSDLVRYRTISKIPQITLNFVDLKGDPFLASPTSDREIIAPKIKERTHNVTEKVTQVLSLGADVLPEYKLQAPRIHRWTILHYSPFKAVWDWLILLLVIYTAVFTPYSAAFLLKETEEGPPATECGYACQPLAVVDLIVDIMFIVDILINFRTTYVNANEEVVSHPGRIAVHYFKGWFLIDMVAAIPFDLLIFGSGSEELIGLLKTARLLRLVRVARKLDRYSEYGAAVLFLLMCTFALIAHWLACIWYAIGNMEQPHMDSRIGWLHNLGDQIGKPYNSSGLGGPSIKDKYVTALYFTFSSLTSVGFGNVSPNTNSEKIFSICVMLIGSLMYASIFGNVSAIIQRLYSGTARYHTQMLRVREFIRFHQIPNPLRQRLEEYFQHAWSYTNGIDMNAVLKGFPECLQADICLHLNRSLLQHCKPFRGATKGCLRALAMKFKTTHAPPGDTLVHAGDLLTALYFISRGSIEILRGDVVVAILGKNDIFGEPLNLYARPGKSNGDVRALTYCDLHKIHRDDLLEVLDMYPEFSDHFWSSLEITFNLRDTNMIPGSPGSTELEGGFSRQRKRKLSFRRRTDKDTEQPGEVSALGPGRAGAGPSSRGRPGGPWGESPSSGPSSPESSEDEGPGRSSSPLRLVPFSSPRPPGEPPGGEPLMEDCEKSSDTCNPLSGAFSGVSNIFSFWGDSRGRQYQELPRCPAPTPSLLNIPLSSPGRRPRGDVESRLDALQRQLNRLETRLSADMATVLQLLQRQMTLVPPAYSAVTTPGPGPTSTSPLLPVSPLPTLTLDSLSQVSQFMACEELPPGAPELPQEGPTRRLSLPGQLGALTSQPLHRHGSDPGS

[10] = target: T1, Potassium voltage-gated channel subfamily A member 3; test: Inhibition of Kv1.3 (unknown origin) expressed in PBMC derived PHA-activated T-lymphocyte cells incubated for 5 days by manual patch clamp method; assay type: cell-based; procedure, shortened: as §1
[11] = target: T1, Potassium voltage-gated channel subfamily A member 3; test: Inhibition of human Kv1.3 expressed in PHA-activated T-lymphocyte cells assessed as outward current at 1 uM incubated for 1 min by patch clamp electrophysiology method (reference value: 769.2 +/- 199.2 pA); assay type: cell-based
Procedure, shortened: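 Human PBMCs isolated by Ficoll gradient with red-cell lysis, seeded at 1.5 × 10⁶ cells/mL in RPMI with 10% heat-inactivated serum and 2 mM L-glutamine, then stimulated 5 days with PHA-L 240 ng/mL. Whole-cell patch clamp used a bath of (mM) 130 NaCl, 5 KCl, 10 HEPES, pH 7.4 and a pipette of 140 KF, 11 EGTA, pH 7.2. Large cells were selected, and cells with currents ≤500–600 pA were discarded. Outward current was leak-subtracted and compared to control by paired t-test.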

[12] = Thermodynamic solubility of the compound at pH 7.4 incubated for 24 hrs under shaking condition by HPLC analysis; assay type: physicochemical; conditions: buffer, read-out: Therm_solubility; procedure, shortened: as §2
[13] = Aqueous solubility of compound in DMEM; assay type: physicochemical
[14] = system: T-cell; test: Induction of cell cycle arrest at G0/G1 phase in human PBMC derived PHA-activated T-lymphocytes assessed as reduction S phase cells at 30 uM measured after 5 days by flow cytometric analysis; assay type: functional, cell-based; conditions: time 5.0 day
Procedure, shortened: (§3)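 PHA-activated PBMC exposed to compounds (30 μM) for 5 days in RPMI/10% heat-inactivated calf serum/2 mM L-glutamine, scraped off and incubated 1 h at 4 °C in the dark. Cell cycle read by flow cytometry and scored as G0/G1 versus cycling (S+G2/M) percentage. Mean ± SD of 3 experiments; unpaired t-test against untreated cells.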

[15] = system: T-cell line; test: Cytotoxicity against human PBMC derived PHA-activated T-lymphocytes assessed as effect on cell viability by trypan blue staining based analysis; assay type: toxicity; conditions: 30 µM
Procedure, shortened: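 PBMC purified by Ficoll gradient with red-cell lysis, seeded at 1.5 × 10⁶ cells/mL in RPMI with 10% heat-inactivated serum and 2 mM L-glutamine. Activated with PHA-L 240 ng/mL alongside compounds at 30 μM. Viability of treated versus untreated cells judged by trypan blue staining.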

[16] = system: T-cell; test: Inhibition of human PBMC derived PHA-activated T-lymphocytes activation assessed as inhibition of colony formation by measuring reduction in colony forming units at 30 uM incubated for 5 days by bright-field microscopic analysis; assay type: functional, cell-based; conditions: time 5.0 day
Procedure, shortened: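 PBMC at 1.5 × 10⁶ cells/mL treated with compounds (30 μM) together with PHA-L (240 ng/mL) for 5 days in RPMI with 10% heat-inactivated bovine calf serum and 2 mM L-glutamine. After medium removal, wells imaged by bright-field microscopy at 2× and colonies (CFU) counted. Mean ± SD of 3 experiments.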

[17] = system: T-cell; test: Induction of cell cycle arrest at G0/G1 phase in human PBMC derived PHA-activated T-lymphocytes assessed as reduction G2/M phase cells at 30 uM measured after 5 days by flow cytometric analysis; assay type: functional, cell-based; conditions: time 5.0 day; procedure, shortened: as §3
[18] = target: T1, Potassium voltage-gated channel subfamily A member 3; test: Inhibition of Kv1.3 in human PBMC derived PHA-activated T-lymphocytes assessed as reduction in intracellular calcium level at 5 uM incubated for 2 hrs by Fluo-4 Ca2+ based flow cytometric analysis; assay type: cell-based; conditions: T-lymphocyte
Procedure, shortened: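 PBMC activated 5 days with PHA, then given compounds at 5 μM for 2 h. Scraped and loaded with Fluo-4 (2 μM) plus anti-CD3-APC at 37 °C for 1 h, washed, and held 30 min at 37 °C with compound (5 μM) before flow cytometry. Fluo-4 MFI of the CD3⁺ gate, 3 replicates, normalized to untreated control; n = 4.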

[19] = system: T-cell line; test: Cytotoxicity against human PBMC derived PHA-activated T-lymphocytes assessed as effect on total cell number at 30 uM incubated for 5 days by bright-field microscopic analysis; assay type: toxicity, cell-based; conditions: 120 h, time 5 day
Procedure, shortened: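 Ficoll-purified PBMC at 1.5 × 10⁶ cells/mL in RPMI/10% heat-inactivated serum/2 mM L-glutamine, stimulated with PHA-L 240 ng/mL and exposed to compounds (30 μM) for 5 days. Cells then counted to give total cell number.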

Compound | inhibition [1] [%] | inhibition [5] | further results
COc1ccccc1C(=O)NCC1(c2ccccc2)CCC(=O)CC1 | 87.5 | Active | pIC50 [2]: 6.59; pIC50 [3]: 6.51; pIC50 [4]: 6.00
COc1ccc(C)cc1C(=O)NCC1(c2cccs2)CCC(=O)CC1 | 23.3 | Active | –
COc1ccccc1C(=O)NC[C@]1(c2ccsc2)CC[C@@H](N)CC1 | 0.65 | Active | –
COc1ccccc1C(=O)NC[C@]1(c2ccsc2)CC[C@H](N)CC1 | 6.46 | Active | –
COc1ccc(F)cc1C(=O)NC[C@]1(c2cccs2)CC[C@@H](O)CC1 | 54.9 | Active | –
CCCNC(=O)O[C@H]1CC[C@](CNC(=O)c2ccccc2OC)(c2ccccc2)CC1 | 40.5 | Active | –
COc1ccc(F)cc1C(=O)NC[C@]1(c2cccs2)CC[C@H](O)CC1 | 66.4 | Active | –
COc1ccccc1C(=O)NCC1(c2ccsc2)CCCC1 | – | – | pIC50 [6]: 4.76
O=c1ccc2c(OCCCCOc3ccccc3)c3ccoc3cc2o1 | – | – | solubility [7]: < 1000 µg/mL
COCCCNC(=O)O[C@H]1CC[C@](CNC(=O)c2ccccc2OC)(c2cccs2)CC1 | 91.6 | Active | pIC50 [8]: 6.07
O=C1CCC(CNC(=O)c2ccoc2)(c2cccs2)CC1 | 55.3 | Active | –
CNC(=O)O[C@H]1CC[C@@](CNC(=O)c2ccccc2OC)(c2ccsc2)CC1 | 93 | Active | inhibition at 5 µM [9]: 19%; pIC50 [8]: 6.77
COc1cc(C)ccc1C(=O)NCC1(c2cccs2)CCC(=O)CC1 | 85.6 | Active | –
O=C(NC[C@]1(c2cccs2)CC[C@@H](O)CC1)c1ccoc1 | 0 | Active | inhibition at 5 µM [9]: 21%
COCCCNC(=O)O[C@H]1CC[C@](CNC(=O)c2ccccc2OC)(c2ccsc2)CC1 | 94.5 | Active | pIC50 [8]: 6.17
CNC(=O)O[C@H]1CC[C@@](CNC(=O)c2ccccc2OC)(c2cccs2)CC1 | 93.8 | Active | pIC50 [8]: 6.33

Compound | inhibition [1] [%] | inhibition [5] | further results
CCCNC(=O)O[C@H]1CC[C@@](CNC(=O)c2ccccc2OC)(c2ccccc2)CC1 | 87.3 | Active | pIC50 [4]: 6.47
COc1ccccc1C(=O)NC[C@]1(c2cccs2)CC[C@H](O)CC1 | 90.9 | Active | pIC50 [8]: 6.60
COc1ccccc1C(=O)NC[C@]1(c2cccs2)CC[C@@H](O)CC1 | 38.5 | Active | –
O=C(NC[C@]1(c2cccs2)CC[C@H](O)CC1)c1ccoc1 | 65.7 | Active | –
C=CCNC(=O)O[C@H]1CC[C@@](CNC(=O)c2ccccc2OC)(c2ccsc2)CC1 | 36.2 | Active | pIC50 [10]: 7.43
Clc1ccccc1C(c1ccccc1)(c1ccccc1)n1cccn1 | – | – | Activity [11]: 173 pA
COc1ccccc1C(=O)NCC1(c2ccsc2)CCC(=O)CC1 | 97 | Active | solubility thermodynamic at 24 h [12]: 400 µM (≈ 137 µg/mL); pIC50 [8]: 6.10
COc1ccccc1C(=O)NCC1(c2cccs2)CCC(=O)CC1 | 95.1 | Active | solubility thermodynamic at 24 h [12]: 210 µM (≈ 72.1 µg/mL); pIC50 [8]: 5.95
O=c1ccc2c(OCCCCOc3ccc(O)cc3)c3ccoc3cc2o1 | – | – | solubility [13]: 0.6 µM (≈ 0.22 µg/mL)
COc1ccccc1C(=O)NC[C@]1(c2ccsc2)CC[C@@H](O)CC1 | 78.5 | Active | –
CNC(=O)O[C@H]1CC[C@](CNC(=O)c2ccccc2OC)(c2ccsc2)CC1 | 79.6 | Active | –
COc1ccc(F)cc1C(=O)NCC1(c2cccs2)CCC(=O)CC1 | 39.1 | Active | –
COc1ccccc1C(=O)NC[C@]1(c2ccsc2)CC[C@H](O)CC1 | 97.6 | Active | pIC50 [10]: 7.25; Activity [14]: Active; Activity [15]: Non-Toxic; inhibition at 5 µM [9]: 15%; solubility thermodynamic at 24 h [12]: 72 µM (≈ 24.9 µg/mL); inhibition [16]: Active; pIC50 [8]: 6.35; Activity [17]: Active; inhibition [18]: inactive; Activity [19]: Non-Toxic
CCCNC(=O)O[C@H]1CC[C@](CNC(=O)c2ccccc2OC)(c2ccsc2)CC1 | 25.5 | Active | –
CNC(=O)O[C@H]1CC[C@](CNC(=O)c2ccccc2OC)(c2cccs2)CC1 | 94.7 | Active | pIC50 [8]: 6.74
